Results from ChEMBL document CHEMBL3856288, “Amidate Prodrugs of Deoxythreosyl Nucleoside Phosphonates as Dual Inhibitors of HIV and HBV Replication” (J Med Chem, 2016).

Key:
[1] = Cytotoxicity against human HepG2(2.2.15) cells assessed as reduction in cell viability by MTS assay; format: toxicity, cell-based
How it was run: (§1)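 HepG2 2.2.15 cells (stable line carrying two copies of the HBV ayw1 genome) were seeded at 1.5 × 10^4 cells/well in DMEM with 2% FBS and G418. After 16−24 h, compound was added in triplicate, and medium plus compound was renewed on day 3. On day 6, supernatant was Pronase-treated and extracellular HBV DNA was quantified by TaqMan qPCR against an HBV DNA standard curve to give EC50/EC90. Cell viability was read by MTS uptake to give CC50.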

[2] = Cytotoxicity against human MT4 cells assessed as decrease in cell viability after 5 days by MTT assay; format: toxicity, cell-based
Hepatitis B virus [3] = assay: Antiviral activity against HBV ayw1 infected in human HepG2(2.2.15) cells assessed as reduction in viral replication by measuring extracellular viral DNA copy number after 6 days by real-time qPCR method; format: functional, cell-based; conditions: ayw1, HepG2 2.2.15, 144 h; how it was run: as §1
[4] = system: Human immunodeficiency virus 1; assay: Antiviral activity against HIV1 3B infected in human MT4 cells assessed as protection against virus-induced cytopathic effect after 5 days by MTT assay; format: functional, cell-based; conditions: Human immunodeficiency virus 1, 3B, MT4, 120 h
[5] = Antiviral activity against HIV2 ROD infected in human MT4 cells assessed as protection against virus-induced cytopathic effect after 5 days by MTT assay; format: functional, cell-based, Human immunodeficiency virus type 2 (ISOLATE ROD); conditions: Human immunodeficiency virus 2, MT4, 120 h
[6] = Selectivity ratio of CC50 for human HepG2(2.2.15) cells to EC50 for reduction in HBV ayw1 extracellular DNA copy number; conditions: read-out: Ratio CC50/EC50
How it was run: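 HepG2 2.2.15 cells (two HBV ayw1 genome copies), 1.5 × 10^4 cells/well in DMEM with 2% FBS and G418; compound dosed in triplicate and medium renewed on day 3. On day 6, Pronase-treated supernatant HBV DNA measured by TaqMan qPCR against a standard curve, giving EC50. MTS uptake gave CC50, and the ratio was calculated from these.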

[7] = Selectivity index, ratio of CC50 for human MT4 cells to EC50 for HIV1 3B infected in human MT4 cells; format: toxicity, cell-based; conditions: read-out: Ratio CC50/EC50
[8] = Selectivity index, ratio of CC50 for human MT4 cells to EC50 for HIV2 ROD infected in human MT4 cells; format: toxicity, cell-based; conditions: read-out: Ratio CC50/EC50
[9] = system: Human immunodeficiency virus 1; assay: Antiviral activity against HIV1 3B infected in human MT2 cells assessed as protection against virus-induced cytopathic effect after 5 days by XTT assay; format: functional, cell-based; conditions: Human immunodeficiency virus 1, 3B, MT2, 120 h
[10] = Selectivity ratio of CC50 for human HepG2(2.2.15) cells to EC50 for reduction in HBV ayw1 intracellular DNA copy number; format: ADME, cell-based; conditions: read-out: Ratio CC50/EC50
How it was run: (§2)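 The protocol was the same as the primary HepG2 2.2.15 assay (triplicate dosing, medium plus compound renewed on day 3, 6-day course). At the end, total intracellular DNA was isolated from the cells and HBV DNA copy number was measured by TaqMan qPCR to give EC50/EC90. CC50 came from MTS viability, and SI was taken as CC50/EC50.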

[11] = Drug metabolism in acetone-d6/pH 7.6 Trizma buffer assessed as baker's yeast carboxypeptidase Y-mediated (S)-2-((((3R,5R)-5-(6-amino-9H-purin-9-yl)tetrahydrofuran-3-yloxy)methyl)oxidophosphorylamino)-4-(isopentyloxy)-4-oxobutanoate formation at 1 mg after 3 hrs by RP-HPLC/mass spectra analysis; format: ADME; conditions: saccharomyces cerevisiae, pH 7.6, 3 h
[12] = Chemical stability of the compound in pH 8 phosphate buffer assessed as parent compound remaining at 2 mg after 14 hrs by 31P NMR method; format: physicochemical; conditions: read-out: Stability
How it was run: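 Prodrug (2 mg) in 0.2 mL acetone-d6 plus 0.3 mL pH 8 buffer (0.1 M Na2HPO4 adjusted with 0.1 M HCl); in situ 31P NMR (202 MHz) at 37 °C, spectra every 30 min over 14 h; parent remaining followed by diastereomer peak disappearance.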

[13] = Half life in human liver S9 fraction at 100 uM by HPLC-UV method; format: ADME, subcellular
How it was run: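 Incubation started by adding human liver S9 fraction (4 mg/mL) at 37 °C; aliquots at 0, 10, 20, 30, 60 min quenched in acetonitrile, centrifuged, supernatant analysed by C18 HPLC with UV at 260 nm; parent peak area versus time 0 gave percent remaining and half-life.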

Hepatitis B virus [14] = assay: Antiviral activity against HBV ayw1 infected in human HepG2(2.2.15) cells assessed as reduction in viral replication by measuring intracellular viral DNA copy number after 6 days by real-time qPCR method; format: functional, cell-based; conditions: ayw1, HepG2 2.2.15, 144 h; how it was run: as §2
[15] = Half life in human liver microsomes at 0.1 uM in presence of NADPH-regenerating system by HPLC MS/MS method; format: ADME
How it was run: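 Pooled liver microsomes preincubated 10 min at 37 °C with NADPH-regenerating system (1 mM NADP, 5 mM G6P, 1 U/mL G6PDHase) in phosphate buffer pH 7.4, 3 mM MgCl2, 1 mM EDTA; compound added at 0.1 μM final; samples at 0, 15, 30, 45, 60 min quenched in acetonitrile/methanol, analysed by HPLC MS/MS.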

[16] = Chemical stability of the compound in pH 1 phosphate buffer at 2 mg after 1 to 2 hrs by 31P NMR method; format: physicochemical
How it was run: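 Prodrug (2.0 mg) dissolved in 0.2 mL acetone-d6 plus 0.3 mL pH 1 buffer (equal parts 0.2 M HCl and 0.2 M KCl); in situ 31P NMR (202 MHz) at 37 °C, spectra recorded every 30 min over 14 h, tracking loss of the diastereomer peaks.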

[17] = Drug level in acetone-d6/pH 7.6 Trizma buffer treated with 1'alpha-(Adenin-9-yl)-2'-deoxy-3'-O-{[N-(diisoamyl-L-aspartate)](phenoxy)methylphosphonoamidate}-L-threose assessed as baker's yeast carboxypeptidase Y-mediated compound formation at 1 mg after 3 hrs by RP-HPLC/mass spectra analysis; format: ADME; conditions: saccharomyces cerevisiae, in vitro, pH 7.6, 3 h

Nc1nc2c(ncn2[C@H]2C[C@@H](OCP(=O)(O)O)CO2)c(=O)[nH]1
CC50 [1]: > 100 µM | CC50 at 120 h [2]: > 302 µM | EC50 (Hepatitis B virus [3]): > 100 µM | EC90 (Hepatitis B virus [3]): > 100 µM | EC50 [4]: > 302 µM | EC50 [5]: > 302 µM

Nc1ncnc2c1ncn2[C@H]1C[C@@H](OCP(=O)(O)O)CO1
CC50 [1]: > 100 µM | selectivity ratio [6]: > 200 | CC50 at 120 h [2]: ≥ 315 µM | selectivity ratio [7]: ≥ 67 | EC50 (Hepatitis B virus [3]): 0.5 µM | EC50 [4]: 4.69 µM | EC50 [5]: 5.23 µM | selectivity ratio [8]: ≥ 60

C[C@H](Cn1cnc2c(N)ncnc21)OCP(=O)(O)O [TENOFOVIR ANHYDROUS]
EC50 [9]: 5 µM

CC(C)OC(=O)[C@H](C)NP(=O)(CO[C@H]1CO[C@@H](n2cnc3c(=O)[nH]c(N)nc32)C1)Oc1ccccc1 (some centres not stated)
CC50 [1]: > 100 µM | CC50 at 120 h [2]: ≥ 112 µM | EC50 (Hepatitis B virus [3]): > 100 µM | EC90 (Hepatitis B virus [3]): > 100 µM | EC50 [4]: > 112 µM | EC50 [5]: > 112 µM

CC(C)CCOC(=O)C[C@H](NP(=O)(CO[C@H]1CO[C@@H](n2cnc3c(N)ncnc32)C1)Oc1ccccc1)C(=O)OCCC(C)C (some centres not stated)
CC50 [1]: 35.2 µM | selectivity ratio [6]: > 1250 | selectivity ratio [10]: 8810 | CC50 at 120 h [2]: 16.9 µM | Drug metabolism [11]: Metabolite_Detected | remaining at 14 h [12]: 43% | selectivity ratio [7]: 792 | EC50 (Hepatitis B virus [3]): 0.01 µM | EC90 (Hepatitis B virus [3]): 0.98 µM | half-life at 100 µM [13]: 12.1 min | EC50 [4]: 0.0216 µM | EC50 (Hepatitis B virus [14]): < 0.01 µM | EC90 (Hepatitis B virus [14]): 0.36 µM | EC50 [5]: 0.0036 µM | half-life at 0.1 µM [15]: 8 min | selectivity ratio [8]: 4810 | Stability [16]: Unstable

CC(C)OC(=O)[C@H](C)NP(=O)(CO[C@H]1CO[C@@H](n2cnc3c(N)ncnc32)C1)Oc1ccccc1 (some centres not stated)
CC50 [1]: > 10 µM | selectivity ratio [6]: > 333 | CC50 at 120 h [2]: 61.8 µM | selectivity ratio [7]: 597 | EC50 (Hepatitis B virus [3]): 0.03 µM | EC90 (Hepatitis B virus [3]): > 10 µM | half-life at 100 µM [13]: > 60 min | EC50 [4]: 0.103 µM | EC50 [5]: 0.0535 µM | half-life at 0.1 µM [15]: > 60 min | selectivity ratio [8]: 1150

Nc1ccn([C@H]2C[C@@H](OCP(=O)(O)O)CO2)c(=O)n1
CC50 [1]: > 100 µM | CC50 at 120 h [2]: > 343 µM | EC50 (Hepatitis B virus [3]): > 100 µM | EC90 (Hepatitis B virus [3]): > 100 µM | EC50 [4]: > 343 µM | EC50 [5]: > 343 µM

CCCOC(=O)[C@H](Cc1ccccc1)NP(=O)(CO[C@H]1CO[C@@H](n2cnc3c(=O)[nH]c(N)nc32)C1)N[C@@H](Cc1ccccc1)C(=O)OCCC
CC50 [1]: > 100 µM | CC50 at 120 h [2]: > 62 µM | EC50 (Hepatitis B virus [3]): > 100 µM | EC50 [4]: > 62 µM | EC50 [5]: > 62 µM

CC(C)CCOC(=O)C[C@H](NP(=O)(O)CO[C@H]1CO[C@@H](n2cnc3c(N)ncnc32)C1)C(=O)O
Drug metabolism [17]: Metabolite_Detected

CC(C)OC(=O)[C@H](C)NP(=O)(CO[C@H]1CO[C@@H](n2cnc3c(=O)[nH]c(N)nc32)C1)N[C@@H](C)C(=O)OC(C)C
CC50 [1]: > 100 µM | CC50 at 120 h [2]: ≥ 97.6 µM | EC50 (Hepatitis B virus [3]): > 100 µM | EC90 (Hepatitis B virus [3]): > 100 µM | EC50 [4]: > 97.6 µM | EC50 [5]: > 97.6 µM
